According to ChEMBL document CHEMBL4732101, “Novel quinolone-based potent and selective HDAC6 inhibitors: Synthesis, molecular modeling studies and biological investigation” (Eur J Med Chem, 2021):
Activity calls are given as the source filed them. No cut-off for these calls is given here.

Legend:
[1] = Cytotoxicity against human PBMC cells assessed as reduction in cell viability at 90 uM measured after 24 to 48 hrs by GUAVA easyCyte cytometric method; assay type: cell-based; details: time 24-48 hrs
Summary of the method: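 PBMCs seeded at 1.5 x10^6/mL in complete medium and exposed to 15, 45 or 90 µM test compound, or DMSO vehicle, for 24 h and 48 h. Percentage of viable cells determined by flow cytometry with ViaCount reagent.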

U-937 = test: Cytotoxicity against human U-937 cells assessed as reduction in cell proliferation at 50 uM measured after 48 hrs by MTT assay relative to control; assay type: functional; set-up: scale not given: the % may be the effect or the level left
Summary of the method: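 U937 cells grown in RPMI-1640 with 10% FBS, 2 mM L-glutamine and penicillin-streptomycin. 2.5×10^4 cells/well treated in triplicate at 50, 25, 10, 5 and 1 µM for 12, 24 or 48 h. MTT 0.5 mg/ml added for 3 h, plate centrifuged 5 min at 1200 rpm, crystals dissolved in isopropanol, A570 read. IC50 derived from the concentration series.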

[2] = Inhibition of HDAC1/2/3/8 in human HCT-116 cells assessed as increase in H3K9/14 acetylation at 10 uM measured after 12 to 24 hrs by Western blot analysis relative to control; assay type: cell-based; details: hct-116, 10 µM, time 12-24 hrs
Summary of the method: (§1)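 HCT-116 or U937 cells treated at 10 µM for 12 and 24 h. […] Western blot used 40 µg total protein or 5 µg acid-extracted histone. Blots probed for cleaved PARP, acetylated tubulin, H3K9/14ac and Hsp90(AcLys294), normalized to GAPDH or H4. Compared with control cells by one-way ANOVA and Dunnett's test.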

[3] = molecular target: T1, Protein deacetylase HDAC6 (Homo sapiens) (UniProt Q9UBN7); test: Inhibition of HDAC6 in human U-937 cells assessed as increase in Hsp90(AcLys294) acetylation at 10 uM measured after 12 to 24 hrs by Western blot analysis; assay type: cell-based; details: time 12-24 hrs; summary of the method: as §1
T1 sequence (whole entry): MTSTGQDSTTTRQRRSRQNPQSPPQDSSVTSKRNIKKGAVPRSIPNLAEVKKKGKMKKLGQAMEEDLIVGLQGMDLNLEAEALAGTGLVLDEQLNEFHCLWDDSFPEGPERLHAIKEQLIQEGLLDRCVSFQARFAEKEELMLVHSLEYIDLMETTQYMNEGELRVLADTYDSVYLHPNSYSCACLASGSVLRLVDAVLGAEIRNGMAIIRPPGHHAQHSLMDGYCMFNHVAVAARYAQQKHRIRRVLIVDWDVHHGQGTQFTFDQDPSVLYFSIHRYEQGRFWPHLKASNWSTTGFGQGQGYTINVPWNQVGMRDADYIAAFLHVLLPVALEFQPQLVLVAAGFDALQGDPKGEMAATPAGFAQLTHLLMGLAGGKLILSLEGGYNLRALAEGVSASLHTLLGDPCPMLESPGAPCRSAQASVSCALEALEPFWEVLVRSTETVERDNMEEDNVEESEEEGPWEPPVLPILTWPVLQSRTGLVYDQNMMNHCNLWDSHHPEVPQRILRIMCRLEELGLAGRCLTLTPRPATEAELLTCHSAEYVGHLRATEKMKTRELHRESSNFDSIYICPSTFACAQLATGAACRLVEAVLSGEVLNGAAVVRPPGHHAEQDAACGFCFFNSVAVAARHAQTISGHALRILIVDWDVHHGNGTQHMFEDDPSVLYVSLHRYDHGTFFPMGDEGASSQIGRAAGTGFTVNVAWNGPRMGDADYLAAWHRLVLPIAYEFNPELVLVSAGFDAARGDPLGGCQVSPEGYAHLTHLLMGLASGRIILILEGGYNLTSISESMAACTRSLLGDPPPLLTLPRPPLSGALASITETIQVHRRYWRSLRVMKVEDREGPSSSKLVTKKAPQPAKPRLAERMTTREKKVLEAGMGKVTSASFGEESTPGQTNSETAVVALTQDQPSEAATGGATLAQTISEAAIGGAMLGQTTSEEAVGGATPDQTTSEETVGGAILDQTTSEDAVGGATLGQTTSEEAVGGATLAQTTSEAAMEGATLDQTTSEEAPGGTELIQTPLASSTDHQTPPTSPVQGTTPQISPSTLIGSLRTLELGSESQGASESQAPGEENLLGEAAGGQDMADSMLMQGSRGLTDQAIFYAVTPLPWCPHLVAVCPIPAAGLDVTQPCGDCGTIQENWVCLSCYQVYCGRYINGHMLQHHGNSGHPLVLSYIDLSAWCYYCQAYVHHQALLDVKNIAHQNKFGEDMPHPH

NIH3T3 = test: Cytotoxicity against mouse NIH/3T3 cells assessed as reduction in cell viability after 24 hrs by neutral red uptake assay; assay type: cell-based; details: NIH3T3, 24 h
Summary of the method: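 NIH3T3 fibroblasts seeded at 5 x 10^4 per well and cultured 24 h at 37 °C, 5% CO2. DMSO-solubilized samples added at 8 to 160 µM for 24 h; medium as negative control. Neutral Red medium applied 3 h, dye desorbed in acetic acid/ethanol, absorbance read at 540 nm. Three experiments, six replicates per concentration; viability normalized to % control.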

[4] = Solubility of compound in pH 3 buffer at 250 uM measured after 24 hrs by HPLC/UV/DAD method; assay type: physicochemical; details: pH 3, 24 h
Summary of the method: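 10 mM DMSO stock diluted to 250 µM (2.5% DMSO) in 50 mM acetic acid, pH 3.0, and shaken 24 h at 25 °C. For solubility, samples filtered, diluted 1:2, quantified by HPLC-UV at 254 nm against a standard. For stability, percent remaining taken as the 24 h peak area over the T0 peak area. Triplicate analyses averaged.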

[5] = molecular target: T1, Protein deacetylase HDAC6 (Homo sapiens); test: Inhibition of HDAC6 in human U-937 cells assessed as increase in alpha-tubulin acetylation at 10 uM measured after 12 to 24 hrs by Western blot analysis relative to control; assay type: cell-based; details: time 12-24 hrs; summary of the method: as §1
[6] = Inhibition of HDAC1/2/3/8 in human U-937 cells assessed as increase in H3K9/14 acetylation at 10 uM measured after 12 to 24 hrs by Western blot analysis; assay type: cell-based; details: u-937, 10 µM, time 12-24 hrs; summary of the method: as §1
Histone deacetylase 8 = molecular target: T2, Histone deacetylase 8 (Homo sapiens, UniProt Q9BY41); test: Inhibition of recombinant human HDAC8 using Fluor-de-Lys as substrate measured after 1 hr by fluorescence assay
T2 sequence (Q9BY41 whole entry): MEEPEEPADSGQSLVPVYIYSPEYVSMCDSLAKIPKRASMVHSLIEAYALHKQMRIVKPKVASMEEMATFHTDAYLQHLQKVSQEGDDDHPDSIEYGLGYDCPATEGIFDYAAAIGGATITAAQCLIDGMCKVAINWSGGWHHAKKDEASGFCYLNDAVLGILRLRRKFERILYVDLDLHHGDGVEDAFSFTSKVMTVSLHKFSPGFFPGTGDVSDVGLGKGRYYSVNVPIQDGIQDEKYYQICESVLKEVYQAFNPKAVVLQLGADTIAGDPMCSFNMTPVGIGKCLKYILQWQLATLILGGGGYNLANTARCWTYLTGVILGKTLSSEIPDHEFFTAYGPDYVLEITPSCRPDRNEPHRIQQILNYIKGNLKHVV

fold change (FC) [2]: > 6
inhibition [3]: inactive
solubility [4]: Soluble
fold change (FC) [5]: > 9
inhibition (INH) [6]: Active
IC50 (Histone deacetylase 8): 0.49 µM
Kapp (Histone deacetylase 8; human, 1 h): 0.4 µM
Compound: CCN(CC)Cc1ccc(Cn2c(=O)c(OCc3ccc(C(=O)NO)cc3)c(-c3cccnc3)c3ccccc32)cc1
Activity [1]: Toxic
Activity (U-937): 60%
IC50 (NIH3T3): 90 µM
